Source: ChEMBL document CHEMBL3352538, “Vascular L-type Ca²⁺ channel blocking activity of sulfur-containing indole alkaloids from Glycosmis petelotii” (J Nat Prod, 2014)

How the values were obtained:
[1] = target: T1, Voltage-gated L-type calcium channel (Rattus norvegicus, UniProt P22002+Q02485+P27732); assay: Inhibition of L-type calcium channel in endothelium-denuded Wistar rat aorta rings assessed as relaxation of phenylephrine-induced contraction; details: for inhibition (INH): rat
[2] = target: T1, Voltage-gated L-type calcium channel; assay: Inhibition of L-type calcium channel in endothelium-intact Wistar rat aorta rings assessed as relaxation of 0.3 uM phenylephrine-induced contraction
[3] = target: T1, Voltage-gated L-type calcium channel; assay: Inhibition of L-type calcium channel in Wistar rat tail artery myocytes assessed as reduction in L-type Ba(2+) current at Vh of -50 mV; details: for inhibition (INH): rat
[4] = target: T1, Voltage-gated L-type calcium channel; assay: Inhibition of L-type calcium channel in endothelium-denuded Wistar rat aorta rings assessed as relaxation of 60 mM K+-induced contraction; details: for inhibition (INH): rat
[5] = target: T1, Voltage-gated L-type calcium channel; assay: Inhibition of L-type calcium channel in endothelium-denuded Wistar rat aorta rings depolarized with 60 mM K+ solution assessed as relaxation of Ca2+-induced contraction at 43 and 128 uM in presence of 10 nM calcium channel agonist (S)-(-)Bay K 8644
Procedure, shortened: (§1)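 Following the cumulative Ca2+ (0.03−3 mM) curve in endothelium-denuded rings depolarized with Ca2+-free 60 mM K+ PSS, with compound or vehicle present from 30 min beforehand, 10 nM (S)-(−)-Bay K 8644 was added after the last Ca2+ addition. Tone expressed as % of the response to 60 mM K+; mean ± SE, n = 4−17.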

[6] = target: T1, Voltage-gated L-type calcium channel; assay: Inhibition of L-type calcium channel in Wistar rat aorta rings assessed as relaxation of phenylephrine-induced contraction in Ca2+ free medium
Procedure, shortened: (§2)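 Rings in Ca2+-free PSS with 1 mM EGTA for 15 min, then 30 min incubation with vehicle or alkaloid. Contraction to 10 μM phenylephrine reflects sarcoplasmic reticulum Ca2+ release; 3.5 mM Ca2+ is then re-added with phenylephrine still present to index Ca2+ influx. Washed 45 min and repeated at a higher concentration. Expressed as % of 0.3 μM phenylephrine contraction in PSS.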

[7] = target: T1, Voltage-gated L-type calcium channel; assay: Inhibition of L-type calcium channel in Wistar rat aorta rings assessed as relaxation of phenylephrine-induced contraction in Ca2+ restored medium; procedure, shortened: as §2
[8] = target: T1, Voltage-gated L-type calcium channel; assay: Inhibition of L-type calcium channel in endothelium-denuded Wistar rat aorta rings assessed as relaxation of 30 mM K+-induced contraction
Procedure, shortened: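 Endothelium-denuded rat aorta rings, isometric tension, equilibrated 60 min in PSS gassed with 95% O2/5% CO2 (pH 7.4). Contracted with 0.3 μM phenylephrine, or 30 or 60 mM K+ (KCl replacing NaCl).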

[9] = target: T1, Voltage-gated L-type calcium channel; assay: Inhibition of L-type calcium channel in endothelium-denuded Wistar rat aorta rings depolarized with 60 mM K+ solution assessed as relaxation of Ca2+-induced contraction
Procedure, shortened: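 Endothelium-denuded rings stimulated with 60 mM K+ for 15 min, then washed 90 min in Ca2+-free PSS with 1 mM EGTA, and stores emptied with 0.3 μM phenylephrine. Depolarized in Ca2+-free 60 mM K+ PSS, then cumulative Ca2+ (0.03−3 mM). Test substance or vehicle present 30 min before and throughout.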

[10] = target: T1, Voltage-gated L-type calcium channel; assay: Inhibition of L-type calcium channel in endothelium-denuded Wistar rat aorta rings depolarized with 60 mM K+ solution assessed as relaxation of Ca2+-induced contraction at 12 and 40 uM in presence of 10 nM calcium channel agonist (S)-(-)Bay K 8644; procedure, shortened: as §1

| inhibition (INH) [1] | inhibition (INH) [4] | inhibition (INH) [5] | inhibition (INH) [6] | pIC50 [1] | inhibition (INH) [7] | pIC50 [2] | pIC50 [8] | pIC50 [4] | inhibition (INH) [9] | IC50 [3] [µM] | inhibition (INH) [10] | SMILES | inhibition (INH) ([2]; rat) | inhibition (INH) [3] |
| --- | --- | --- | --- | --- | --- | --- | --- | --- | --- | --- | --- | --- | --- | --- |
| Dose-dependent effect | Dose-dependent effect | Not Active | Not Active | 4.3 | Active | 4.2 | 3.9 | 4.1 | Dose-dependent effect |  |  | CSC(=O)NCCc1c[nH]c2ccccc12 |  |  |
| Dose-dependent effect | Dose-dependent effect |  | Not Active | 4.7 |  | 4.4 | 4.5 | 4.8 | Dose-dependent effect | 251 | Not Active | CSC(=O)N(C)CCc1c[nH]c2ccccc12 |  | Dose-dependent effect |

| SMILES | inhibition (INH) [1] | inhibition (INH) [4] | inhibition (INH) [5] | inhibition (INH) [6] | pIC50 [1] | inhibition (INH) [7] | pIC50 [2] | pIC50 [8] | pIC50 [4] | inhibition (INH) [9] | IC50 [3] [µM] | inhibition (INH) [10] | inhibition (INH) ([2]; rat) | inhibition (INH) [3] |
| --- | --- | --- | --- | --- | --- | --- | --- | --- | --- | --- | --- | --- | --- | --- |
| COc1ccc(CCN(C)CCCC(C#N)(c2ccc(OC)c(OC)c2)C(C)C)cc1OC (stereo not given) | Dose-dependent effect | Dose-dependent effect |  |  |  |  |  |  |  |  |  |  | Dose-dependent effect | Dose-dependent effect |
